Data on four compounds can be found in ChEMBL document CHEMBL1124429, “Heterocyclic analogues of benzamide antiarrhythmic agents” (J Med Chem, 1989).

The structures appear in SMILES notation. Where “and” joins values, the source holds several entries; their conditions need not be identical. Equal entries are not always repeated.

For series [1], the species on record is Canis familiaris. Kind of series: Percent change in repolarization at 10 Purkinje fibers.; value ranges from -19 - 1. Format: functional, Canis lupus familiaris, Purkinje fiber. In a few lines: (§1)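 Canine Purkinje fibers were held in oxygenated (95% O2–5% CO2) physiological saline, pH 7.35–7.40, at 36 ± 0.5 °C and paced at 1.0 Hz with 2-ms pulses at twice diastolic threshold. Intracellular microelectrodes (3 M KCl) recorded Vmax and APD95 simultaneously. After up to 1 h of stabilization, compounds were tested from 10^-8 to 10^-3 M with 30 min per concentration. One compound per fiber, with vehicle controls. For N ≥ 3, values are the mean with the range.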

For series [2], the species on record is Canis familiaris. The series is described as follows: Maximum Percent change from control in the rate of rise of phase 0 of the action potential at 30 uM concentration on Canine Purkinje fibers. More on the design: species or system Canis lupus familiaris, Purkinje fiber. The following applies: dog, in vitro. The method, boiled down: (§2)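 Isolated canine Purkinje fibers were superfused with physiological saline gassed with 95% O2/5% CO2 (pH 7.35–7.40) at 36 ± 0.5 °C. Paced at 1.0 Hz with 2-ms pulses at twice diastolic threshold. After up to 1 h stabilization, compounds were tested over 10^-8 to 10^-3 M, 30 min per concentration, one compound per fiber, with vehicle controls. Intracellular microelectrodes (3 M KCl) recorded Vmax and APD95; maximum percent change from control is reported with its concentration.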

For series [3], the species on record is Canis familiaris. Kind of series: Maximum percent change in repolarization at 30 uM concentration on Canine Purkinje fibers. In kind it is functional, Canis lupus familiaris, Purkinje fiber. In a few lines:
as §2

The species entered for series [4] is Canis familiaris. The series is described as follows: Maximum percent change in functional refractory period (FRP) at 1 uM on Canine ventricular muscle fibre. On the set-up: species or system Canis lupus familiaris, Muscle tissue. In a few lines:
(§3)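 Canine right ventricular papillary muscle strips were superfused at 36 ± 0.5 °C with saline gassed with 95% O2/5% CO2. Diastolic threshold was found with 2-ms stimuli at 4000 ms cycle length, then pacing at 4× threshold for 60 min equilibration. FRP was measured at 1000 ms cycle length by S1-S2 premature stimulus after every tenth S1. Conduction time came from a bipolar electrogram. Various compound concentrations were tested, one compound per strip, with vehicle controls. Percent change from control was taken at 10 µM, or the maximum change with its concentration; for N ≥ 3, mean with range.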

The species entered for series [5] is Canis familiaris. Kind of series: Percent change from control in the functional refractory period (FRP) at 10 uM conc. on Canine ventricular muscle fibre. On the set-up: species or system Canis lupus familiaris, Muscle tissue. The method, boiled down: as §3
For series [6], the species on record is Canis familiaris. Kind of series: Maximum percent change in repolarization at 100 uM concentration on Canine Purkinje fibers. Format: functional, Canis lupus familiaris, Purkinje fiber. The method, boiled down: as §2
The species entered for series [7] is Canis familiaris. The series is described as follows: Maximum percent change in conduction time (CT) at 10 uM concentration tested on Canine ventricular muscle fibre. Format: functional, Canis lupus familiaris, Muscle tissue. The method, boiled down: as §3
The species named for series [8] is Cavia porcellus. Kind of series: Concentration of compound which gives a 20% decrease in contractile force was tested on papillary muscle of guinea pig, activity was expressed as EC-20. In kind it is functional. The settings on record: Muscle tissue. The method, boiled down:
(§4)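 Contractile force measured in an isolated cardiac muscle preparation. Value is the concentration giving a 20% decrease in force of contraction. NR marks that this decrease was not reached. Values come from individual experiments; for N ≥ 3, the mean is given with the range.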

The species entered for series [9] is Canis familiaris. The series is described as follows: Maximum percent change in functional refractory period (FRP) at 100 uM on Canine ventricular muscle fibre. On the set-up: species or system Canis lupus familiaris, Muscle tissue. The method, boiled down: as §3
The species named for series [10] is Canis familiaris. The series is described as follows: Percent change from control in conduction time (CT) at 10 uM concentration tested on Canine ventricular muscle fibre. Format: functional, Canis lupus familiaris, Muscle tissue. The method, boiled down:
as §3

The species entered for series [11] is Canis familiaris. Kind of series: Percent change from control in the rate of rise of phase 0 of the action potential at 10 uM concentration on Canine Purkinje fibers.; value ranges from -17 - -7. In kind it is […], organism-based, Canis lupus familiaris, Purkinje fiber. The settings on record: dog, in vitro.
The species named for series [12] is Canis familiaris. The series is described as follows: Maximum percent change in conduction time (CT) at 0.1 uM concentration tested on Canine ventricular muscle fibre. Format: functional, Canis lupus familiaris, Muscle tissue. In a few lines: as §3
The species entered for series [13] is Canis familiaris. Kind of series: Maximum Percent change from control in the rate of rise of phase 0 of the action potential at 100 uM concentration on Canine Purkinje fibers. In kind it is […], Canis lupus familiaris, Purkinje fiber. The following applies: dog, in vitro. The method, boiled down: as §2
The species entered for series [14] is Canis familiaris. Kind of series: The maximum percent change in action potential (Vmax ) at concentration observed (100 uM was tested on Canine Purkinje fibers. On the set-up: species or system Canis lupus familiaris, Purkinje fiber. The settings on record: dog. The method, boiled down: as §1
Series [15] is filed under the species Canis familiaris. Kind of series: Maximum percent change in conduction time (CT) at 100 uM concentration tested on Canine ventricular muscle fibre; value ranges from 6-27. In kind it is functional, Canis lupus familiaris, Muscle tissue. The method, boiled down: as §3
For series [16], the species on record is Canis familiaris. Kind of series: Maximum percent change in functional refractory period (FRP) at 100 uM on Canine ventricular muscle fibre.; value ranges from -3 - 26. On the set-up: species or system Canis lupus familiaris, Muscle tissue. In a few lines: as §3
For series [17], the species on record is Canis familiaris. The series is described as follows: Percent change from control in conduction time (CT) at 10 uM concentration tested on Canine ventricular muscle fibre.; M is minimal(<10% change in CT). In kind it is functional. The settings on record: Canis lupus familiaris, Muscle tissue. The method, boiled down: as §3
The species entered for series [18] is Canis familiaris. Kind of series: Percent change from control in the functional refractory period (FRP) at 10 uM conc. on Canine ventricular muscle fibre.; value ranges from -1 - 16. On the set-up: species or system Canis lupus familiaris, Muscle tissue. The method, boiled down:
as §3

The species named for series [19] is Canis familiaris. The series is described as follows: Percent change in repolarization at 10 Purkinje fibers.; value ranges from -6 -2. Format: functional, Canis lupus familiaris, Purkinje fiber. In a few lines: as §1
The species named for series [20] is Canis familiaris. Kind of series: Percent change from control in the rate of rise of phase 0 of the action potential at 10 uM concentration on Canine Purkinje fibers.; value ranges from -18 - -4. Format: organism-based, Canis lupus familiaris, Purkinje fiber. The settings on record: dog, in vitro.
The species named for series [21] is Canis familiaris. The series is described as follows: Maximum Percent change from control in the rate of rise of phase 0 of the action potential at 1 uM concentration on Canine Purkinje fibers. On the set-up: species or system Canis lupus familiaris, Purkinje fiber. In a few lines:
as §2

The species entered for series [22] is Canis familiaris. The series is described as follows: Maximum percent change in repolarization at 1 uM concentration on Canine Purkinje fibers. Format: functional, Canis lupus familiaris, Purkinje fiber. In a few lines:
as §2

Series [23] is filed under the species Canis familiaris. The series is described as follows: Percent change from control in the rate of rise of phase 0 of the action potential at 10 uM concentration on Canine Purkinje fibers.; value ranges from -20 - -3. The settings on record: dog, in vitro. Format: organism-based, Canis lupus familiaris, Purkinje fiber.
Series [24] is filed under the species Canis familiaris. The series is described as follows: Maximum percent change in conduction time (CT) at 100 uM concentration tested on Canine ventricular muscle fibre. Format: functional, Canis lupus familiaris, Muscle tissue. The method, boiled down: as §3
The species entered for series [25] is Canis familiaris. Kind of series: Percent change from control in conduction time (CT) at 10 uM concentration tested on Canine ventricular muscle fibre.; value ranges from -20-2. In kind it is functional, Canis lupus familiaris, Muscle tissue. In a few lines: as §3
The species named for series [26] is Canis familiaris. Kind of series: Percent change in repolarization at 10 Purkinje fibers.; value ranges from -13 - -3. Format: functional, Canis lupus familiaris, Purkinje fiber. The method, boiled down: as §1
The species entered for series [27] is Canis familiaris. Kind of series: Percent change from control in the functional refractory period (FRP) at 10 uM conc on Canine ventricular muscle fibre.; value ranges from -9-28. More on the design: species or system Canis lupus familiaris, Muscle tissue. The method, boiled down: as §3
Series [28] is filed under the species Canis familiaris. Kind of series: Maximum percent change in repolarization at 10 uM concentration on Canine Purkinje fibers. In kind it is functional, Canis lupus familiaris, Purkinje fiber. The method, boiled down: as §2
Series [29] is filed under the species Canis familiaris. The series is described as follows: Maximum percent change in functional refractory period (FRP) at 10 uM on Canine ventricular muscle fibre. On the set-up: species or system Canis lupus familiaris, Muscle tissue. In a few lines: as §3
For series [30], the species on record is Canis familiaris. The series is described as follows: The maximum percent change in action potential (Vmax) at concentration observed (30 uM ) was tested on Canine Purkinje fibers. More on the design: species or system Canis lupus familiaris, Purkinje fiber. The following applies: dog. The method, boiled down:
as §1

The species entered for series [31] is Canis familiaris. Kind of series: The maximum percent change in action potential (Vmax) at concentration observed (100 uM) was tested on Canine Purkinje fibers. On the set-up: species or system Canis lupus familiaris, Purkinje fiber. The following applies: dog. In a few lines:
as §1

Series [32] is filed under the species Cavia porcellus. Kind of series: Concentration of compound which gives a 20% decrease in contractile force was tested on papillary muscle of guinea pig, activity was expressed as EC-20; NR is not reached.. Format: functional. The following applies: Muscle tissue. In a few lines: as §4
The species named for series [33] is Canis familiaris. Kind of series: Percent change in repolarization at 10 Purkinje fibers.; value ranges from 3-7. In kind it is functional, Canis lupus familiaris, Purkinje fiber. The method, boiled down:
as §1

Series [34] is filed under the species Canis familiaris. The series is described as follows: Percent change from control in the rate of rise of phase 0 of the action potential at 10 uM concentration on Canine Purkinje fibers. On the set-up: species or system Canis lupus familiaris, Purkinje fiber. The following applies: dog, in vitro.
The species entered for series [35] is Canis familiaris. Kind of series: Maximum percent change in repolarization at 0.1 uM concentration on Canine Purkinje fibers. In kind it is functional, Canis lupus familiaris, Purkinje fiber. The method, boiled down:
as §2

For `CCN(CC)CCCNC(=O)c1cc2cccc(O)c2[nH]1`, the APD95 in the series filed under Canis familiaris [1] is recorded as -10%; in the series listed under Canis familiaris [3] it was -14%; in the series listed under Canis familiaris [6] it was -53%. Besides, the Vmax in the series listed under Canis familiaris [2] was -20% and -26%; in the series listed under Canis familiaris [11], -11%; in the series filed under Canis familiaris [13] it was -45%. For the same compound, the FRP in the series listed under Canis familiaris [4] was determined as 8%; in the series listed under Canis familiaris [5], 9%; in the series filed under Canis familiaris [9] it was 19%. In addition, the CT in the series listed under Canis familiaris [7] is recorded as -23%; in the series listed under Canis familiaris [10], -3%; in the series filed under Canis familiaris [12], -8%. Moreover, the EC20 in the series listed under Cavia porcellus [8] is 36 µM.

As for `CCN(CC)CCNC(=O)c1cccc2[nH]ccc12`, the Vmax in the series filed under Canis familiaris [14] was -19%; in the series filed under Canis familiaris [2], -22% and -26%; in the series listed under Canis familiaris [20], -10.5%; in the series filed under Canis familiaris [21], -14%. For the same compound, the APD95 in the series listed under Canis familiaris [3] was -20%; in the series filed under Canis familiaris [19], -3%; in the series filed under Canis familiaris [6], -25%; in the series filed under Canis familiaris [22], -6%. The CT in the series filed under Canis familiaris [15] is on record as 14.7%; in the series listed under Canis familiaris [17] it was “Minimal”. Further, the FRP is recorded as 10.7% in the series filed under Canis familiaris [16] and 6.3% in the series listed under Canis familiaris [18].

Turning to `CCN(CC)CCCNC(=O)c1cccc2[nH]ccc12`, the Vmax in the series listed under Canis familiaris [23] is -11.3%; in the series listed under Canis familiaris [30], -15% and -39%; in the series listed under Canis familiaris [31], -31%. Further, the CT in the series filed under Canis familiaris [24] is listed as 12%; in the series listed under Canis familiaris [25], -8.8%; in the series listed under Canis familiaris [7], -7%. For the same compound, the APD95 in the series listed under Canis familiaris [3] is reported as -22%; in the series listed under Canis familiaris [26], -7.7%; in the series listed under Canis familiaris [28], -3%; in the series filed under Canis familiaris [6], -26%. Besides, the FRP in the series filed under Canis familiaris [27] is reported as 10%; in the series filed under Canis familiaris [29], 11%; in the series listed under Canis familiaris [9], 36%.

As to `CCN(CC)CCCNC(=O)c1c(O)cc(C)nc1C`, the EC20 entry in the series filed under Cavia porcellus [32] is “Not reached”. Moreover, the values for the CT in the series listed under Canis familiaris [24] and in the series filed under Canis familiaris [17] were -7% and “Minimal”, respectively. Moreover, the APD95 turned out to be 5% in the series filed under Canis familiaris [33], 15% in the series filed under Canis familiaris [3], 5% in the series filed under Canis familiaris [35] and 4% in the series listed under Canis familiaris [22]. Also, the Vmax was -1% in the series filed under Canis familiaris [2], 4.6% in the series listed under Canis familiaris [34] and 7% in the series listed under Canis familiaris [13]. The compound further gave an FRP in the series listed under Canis familiaris [5] of 13%.
